Sampled rows, rich in hits. Any-hit rate of the full collection: about 1.9%.
N-glyco inh: blocks N-linked glycosylation in D54 reporter cells; AID 588692; 360,000 tested, 0.23% active; D54 ERlucT glycosylation luciferase reporter, 24 h; percent of 100 nM tunicamycin response; reporter increase, % at 12.5 µM;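 active = mean luciferase reporter signal, scaled so untreated is 0 and the glycosylation-blocking control 100, at or above a set limit in every replicate; inconclusive = mean reaches the limit but not every replicate does; inactive = mean below the limit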;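 note: luciferase carries N-glycosylation sites so blocking glycosylation raises the light; 0% = median of neutral control wells and 100% = median of 100 nM tunicamycin wells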
PglD inh: PglD (C. jejuni) enzyme inhibition | AID 602405 | inhibition, % at 12.5 µM | purified PglD enzyme, DTNB colorimetric CoA detection | 360,000 tested, 0.098% active; in the data active = inhibition above about 16%, passing the limit was not always enough; inconclusive = no clear call, values can overlap the other calls
SR-BI DiI-HDL act: activators of SR-BI mediated HDL lipid uptake; CHO ldlA[mSR-BI] cells, DiI-HDL uptake fluorescence, 3 h; 100 = double the neutral-control signal; AID 504775; 320,000 tested, 0.096% active; activation, % at 12.5 µM;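 active = mean replicate activation of at least 60% and every replicate at or above 60%; inconclusive = mean or all-replicate condition met, but not both; inactive = mean below 60% and not all replicates reaching 60%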;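 note: 0% = median plate neutral-control signal and 100% = twice that signal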
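Material: SR-BI-overexpressing, LDLR-lacking CHO cells | Dosing: Single compound concentration, delivered by pin transfer | Probe or stimulus: Labelled HDL, 10 µg/mL | Signal: Bottom-read cell fluorescence after medium removal, ex 550/em 595 nm | Schedule: 3 h, 37 °C | Evaluation: HDL uptake via cellular fluorescence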
SR-BI DiI inh: blocks mouse SR-BI lipid uptake from DiI-HDL | 320,000 tested, 0.96% active | inhibition, % at 12.5 µM | Q61009 | ldlA[mSR-BI] CHO cells, DiI-HDL uptake fluorescence, 3 h;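 active = mean replicate inhibition of at least 70% and a set share of replicates each scoring 70 or more; inconclusive = meets just one of the two criteria; inactive = fails both criteria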;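 note: 0% = median of neutral control wells and 100% = median of positive control wells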
Target sequence (Q61009 whole entry, looked up): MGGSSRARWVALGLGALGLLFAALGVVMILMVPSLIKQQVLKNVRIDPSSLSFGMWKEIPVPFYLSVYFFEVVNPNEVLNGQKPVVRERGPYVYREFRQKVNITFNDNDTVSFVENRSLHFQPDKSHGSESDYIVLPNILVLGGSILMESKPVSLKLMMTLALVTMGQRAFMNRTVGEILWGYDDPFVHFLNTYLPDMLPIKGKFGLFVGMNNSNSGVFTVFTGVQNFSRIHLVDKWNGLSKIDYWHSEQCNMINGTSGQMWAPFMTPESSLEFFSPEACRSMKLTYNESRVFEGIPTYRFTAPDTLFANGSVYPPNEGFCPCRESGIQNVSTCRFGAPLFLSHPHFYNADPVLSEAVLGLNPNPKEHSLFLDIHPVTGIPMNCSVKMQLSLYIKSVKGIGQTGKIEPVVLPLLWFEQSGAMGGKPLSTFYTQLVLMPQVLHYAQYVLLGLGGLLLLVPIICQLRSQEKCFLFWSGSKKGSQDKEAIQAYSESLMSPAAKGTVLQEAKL
Rtt109 HAT inh: C. albicans Rtt109 histone acetyltransferase inhibition; Q5AAJ8; purified Rtt109/Vps75, ThioGlo CoA-SH fluorescence, 4 h; inhibition, % at 34.9 µM; 330,000 tested, 0.16% active; AID 540336;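 active = inhibition of at least 50% in every replicate; inconclusive = best replicate reaches 50% inhibition but some replicates fall short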
Env fusion inh: blocks HIV Env-driven cell-cell fusion; HeLa-JRFL Env/CEM21 cell fusion, luciferase; inhibition, % at 12.3 µM; 360,000 tested, 1.1% active;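 active = mean replicate inhibition score of at least 50 and every replicate individually at or above 50; inconclusive = only one of the two criteria met; inactive = mean below 50 and not all replicates reaching 50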;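 note: 0% = plate neutral controls and 100% = maraviroc near 300 nM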
The depositor's hits bear a star; ? = inconclusive; . = not tested or not shown; [ ] = another dose, or the depositor's remark.

SMILES	N-glyco inh	PglD inh	SR-BI DiI-HDL act	SR-BI DiI inh	Rtt109 HAT inh	Env fusion inh
Cc1ccc(CSc2sc(C(=O)c3ccccc3)c(N)c2C#N)cc1	3	3	-8	8	-7	.
CO[C@H]1CC[C@@H]2CCOc3ccc(C#N)cc3C(=O)N(C)C[C@@H](C)C(=O)N(C)C[C@@H]1O2	.	-6	.	.	.	5[16.7 µM]
Cc1ccc2c(c1)c1ccc3c(c1n2C)C(=O)C=CC3=O	31*	-5	-71	71*	0	-239
C[C@@H]1CCCCO[C@@H](CN(C)C(=O)C2CCCCC2)[C@@H](C)CN([C@H](C)CO)C(=O)c2cc(NC(=O)c3ccncc3)ccc2O1	.	1	.	.	.	0[16.7 µM]
N#CC1=C(S)N(c2ccccc2)C(c2cccs2)NC1=O (centres undefined)	0	-5	13	-13	109*	.
C[C@H](NC(=O)C[C@@H]1C[C@H]2c3cc(N(C)C)ccc3O[C@H]2[C@@H](CO)O1)c1ccccc1	.	-1	.	.	.	1[16.7 µM]
COc1ccccc1-c1csc(C(NC(C)=O)c2ccc(F)c(F)c2)n1 (centres undefined)	?	2	.	.	.	8
COc1ccc(C(=O)Nc2nc3ccccc3s2)c(OC)c1	-20	-2	-22	22	-7	79*
C[C@@H]1CN([C@H](C)CO)C(=O)c2cccc(NS(C)(=O)=O)c2O[C@H]1CN(C)C	.	3	.	.	.	-25[16.7 µM]
COc1cc(C(=O)NCC2CCCO2)ccc1OCc1ccc(Cl)cc1Cl (centres undefined)	-3	.	-79	79*	2	67*
COc1cc(NC(=O)c2ccco2)c(OC)cc1NC(=O)c1cc(OC)c(OC)c(OC)c1	3	-10	-79	79*	0	-53
CC1=C([N+](=O)[O-])C(c2cccc(Br)c2)C2=C(N1)c1ccccc1C2=O (centres undefined)	11	-1	-17	17	7	138*
C[C@H]1CN([C@@H](C)CO)C(=O)c2cc(NC(=O)Nc3cccc4ccccc34)ccc2O[C@@H]1CN(C)Cc1ccc(C(=O)Nc2ccccc2N)cc1	.	6	.	.	.	.
Cc1ccc(N2C(S)=C(C#N)C(=O)NC2c2cccs2)cc1 (centres undefined)	-1	.	-5	5	?	-22
CCOC(=O)c1nc(Nc2ccc(Nc3ccccc3)cc2)c2ccccc2n1	7	.	-23	23	14	13
Fc1cccc(Cc2c(-c3ccco3)nc3c4ccccc4ccn23)c1	-8	4	.	.	.	69*
O=C(CCN1C(=O)/C(=C\c2ccccc2)SC1=S)NCCCN1CCOCC1	1	-8	-10	10	6	-20
O=C(CSc1nnc(Cc2cccs2)n1C1CCCCC1)N1CCN(C(=O)c2ccco2)CC1	0	-1	14	-14	51*	-1
CC(C)c1ccc(N(C(=O)c2csnn2)C(C(=O)NC2CCCC2)c2ccncc2)cc1 (centres undefined)	1	3	-4	4	16	77*
COc1ccc(C(=O)CSc2nnc(-c3cc4ccccc4cc3O)n2Cc2ccco2)cc1	33*	2	-43	43	12	-158
O=C(C[C@@H]1C[C@@H]2c3cc(NC(=O)C4CCOCC4)ccc3O[C@@H]2[C@@H](CO)O1)NCCc1ccccc1	.	-1	.	.	.	.
NC(=O)CC(NC(=O)Cc1cccc2ccccc12)c1ccc(NC2CC3CCC2C3)c([N+](=O)[O-])c1 (centres undefined)	-3	3	17	-17	11	29
COc1cccc(C2CC(c3ccc(C)cc3)Nc3nc(N)nn32)c1 (centres undefined)	-1	9	-3	3	-2	9
NC(=O)CC(NC(=O)Cc1ccc(Cl)cc1)c1ccc(NC2CC3CCC2C3)c([N+](=O)[O-])c1 (centres undefined)	37*	-4	-7	7	4	6
COc1ccc(S(=O)(=O)Nc2ccc3c(c2)C(=O)N([C@@H](C)CO)C[C@H](C)[C@@H](CN(C)C(=O)Nc2ccc(F)cc2)OCCCC[C@@H](C)O3)cc1	.	5	.	.	.	-51[16.7 µM]
SMILES	N-glyco inh	PglD inh	SR-BI DiI-HDL act	SR-BI DiI inh	Rtt109 HAT inh	Env fusion inh
O=C(Nc1nc2ccc(F)cc2s1)c1cccc(S(=O)(=O)N2CCc3ccccc32)c1	-4	6	-74	74*	2	20
Oc1ccc(-c2csc(Nc3ccccn3)n2)c(O)c1	-6	-7	-52	52	-8	-214
Cc1cccc(C(=O)OCC(=O)c2c(N)n(CC(C)C)c(=O)n(C)c2=O)c1O	-3	.	-23	23	-27	60*
Cc1ccc([N+](=O)[O-])cc1NC(=O)c1ccccc1	2	3	-17	17	4	3
CC(C)C[C@@]12C(=O)N(c3cccc(F)c3)C(=O)N1[C@H](c1ccc(F)cc1)[C@@H]1C(=O)N(C3CCCCC3)C(=O)[C@@H]12	-6	-4	12	-12	5	9
C[C@H]1CCCCO[C@@H](CN(C)Cc2ccccc2)[C@@H](C)CN([C@@H](C)CO)C(=O)c2cc(NC(=O)Nc3ccc(C(F)(F)F)cc3)ccc2O1	.	-2	.	.	.	68*[16.7 µM]
Cc1ccc2c(c1)C(=C(C#N)C#N)CCN2	1	.	-17	17	2	76*
O=C(CNC(=O)c1ccc(F)cc1)c1ccc(Cl)cc1	-2	1	0	0	52*	-75
C/C(=N\NC(=O)c1cc2ccccc2cc1O)c1ccc2c(c1)OCO2	0	-10	-11	11	-6	.
C[C@H](CO)N1C[C@H](C)[C@H](CN(C)C(=O)Nc2cc(F)ccc2F)Oc2cc(/C=C/c3ccccc3)ccc2S1(=O)=O	.	-3	.	.	.	33[16.7 µM]
C[C@@H]1CN([C@@H](C)CO)C(=O)c2cc(NS(=O)(=O)c3ccccc3)ccc2O[C@@H]1CN(C)CC1CC1	.	-3	.	.	.	1[16.7 µM]
COc1cc(CNS(=O)(=O)c2ccc3c(c2)CC(C)N3C(=O)C2CCC2)cc(OC)c1OC (centres undefined)	0	1	-7	7	-3	57*
C[C@@H]1CCCCO[C@@H](CN(C)Cc2ccc(C(F)(F)F)cc2)[C@H](C)CN([C@@H](C)CO)C(=O)c2cc(NC(=O)c3ccccc3)ccc2O1	.	-1	.	.	.	56*[16.7 µM]
COc1ccc(S(=O)(=O)Nc2ccc3c(c2)C(=O)N([C@H](C)CO)C[C@@H](C)[C@@H](CN(C)Cc2ccc(C(=O)Nc4ccccc4N)cc2)O3)cc1	.	3	.	.	.	14[16.7 µM]
COc1ccc(NC(=O)N(C)C[C@@H]2OCCCC[C@@H](C)Oc3ccc(NC(=O)Nc4ccccc4)cc3C(=O)N([C@H](C)CO)C[C@@H]2C)cc1	.	-1	.	.	.	1[16.7 µM]
CCC(=O)N[C@H]1CC[C@H](CCn2cc(CN(C)C)nn2)O[C@H]1CO	.	0	.	.	.	4[16.7 µM]
NC(=S)N/N=C1/CCSc2ccc3ccccc3c21	-2	.	-79	79*	5	-28
